Bioassay records: PubChem BioAssay, several laboratories
MDM2 E3 inh: inhibitors of human Mdm2 E3 ubiquitin ligase; cell-based MDM2 ubiquitination luciferase reporter, 2 h; 0 = plate control, 100 = twice control, blank-subtracted; signal enhancement, % at 5 µM; 0.11% of 210,000 active;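 active = signal enhancement of 30% or more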;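 also: luminescence tracks abundance of the self-degrading MDM2-luciferase fusion protein; higher signal means inhibition of MDM2 E3 ligase activity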
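Test system: mammalian cells stably expressing self-ubiquitinating, self-degrading MDM2 E3–luciferase fusion; Amount: 2000 cells in each well; Medium: DMEM; Schedule: 4 h settle plus 2 h compound, 37 °C; Technique: SteadyLite luciferase luminescence after 15 min room-temperature reagent incubation; Benchmarks: plate control and blank wells.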
Rad51 HR inh: blocks human Rad51 in homologous recombination | Q06609 | hRad51 DNA strand exchange, fluorescence dequenching | inhibition, % at 10 µM | 0.085% of 200,000 active | AID 1385;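 active = inhibition above 40% at the single screening dose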;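 also: 0% = DMSO control wells and 100% = blanks with heterologous ssDNA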
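Test system: preformed human Rad51 ssDNA filaments; also added: Donor/quencher-labelled 47-bp dsDNA substrate; doses: 10 µM final, single point; times: 37 °C 15-min filament assembly, 30-min compound preincubation, 15-min exchange; detection: FRET fluorescence dequenching, excitation 485 nm, emission 520 nm; read-out basis: Fluorescence-based percent inhibition, control- and blank-normalised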
H9c2 TAG inh: inhibitors of triacylglycerol accumulation; H9c2 cells, Nile Red lipid (TAG) fluorescence; cells loaded with 200 µM oleic acid; inhibition, % at 12.5 µM; 0.66% of 230,000 active;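 active = pattern-corrected inhibition of lipid staining of at least 50% with the nuclear-stain viability signal not falling by more than 50%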;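 also: 0% = DMSO wells and 100% = triacsin C control wells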
Hck-Nef inh: inhibitors of human Hck kinase activated by Nef | 0.68% of 220,000 active | P08631 | inhibition, % at 20 µM | Recombinant Hck-YEEI plus Nef, Z-Lyte FRET kinase assay;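 active = Hck-Nef kinase inhibition above about 50%, limit read from the data; inactive = inhibition below that limit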;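 also: 0% = DMSO with Hck plus Nef and 100% = Hck alone without Nef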
PERK inhibitor: blocks human PERK kinase; CHO PERK-DD fusion, SEAP luminescence translation reporter; inhibition, % at 5.6 µM; 0.17% of 220,000 active; AID 1416;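 active = inhibition above the mean inhibition of all tested compounds plus 3 SD, set separately per screening campaign, cut at about 2.9% in these data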;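 also: PERK kinase domain activated by AP20187 dimerizer at 100 nM; 0% = DMSO with dimerizer and 100% = rapamycin at 8.4 µM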
PKD1 kinase inh: PKD1 (human) kinase inhibition | PKD1 kinase fluorescence polarization assay | inhibition, % (concentration not given with the values) | 0.056% of 200,000 active | AID 797; in the data active = inhibition above about 50%
Hck Nef conf: confirmation of Hck-Nef kinase inhibitors. shares compounds with Hck-Nef inh. Recombinant Hck-YEEI:Nef, Z-Lyte FRET kinase assay. calls only at 10 µM. 28% of 1,300 active. AID 463188;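 active = average inhibition of at least 50%, with Z-scores no higher than 3 in both the phospho-tyrosine peptide and fluorescence counterscreens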
The depositor's hits bear a star. In the library only some 1.3% were active in any assay of this set; here they are far more common.

What do the screens show for `O=C(COC(=O)COc1ccccc1)Nc1ncc(Cl)cc1Cl`?
H9c2 TAG inh: -4

What do the screens show for `COc1ccc(NC(=S)N(CCN2CCOCC2)Cc2cc3cc4c(cc3[nH]c2=O)OCCO4)cc1`?
MDM2 E3 inh: -3; Rad51 HR inh: -6; H9c2 TAG inh: 11; Hck-Nef inh: 15; PERK inhibitor: 0; PKD1 kinase inh: -3

What do the screens show for `Cc1ccc2nc(C(=O)N3CCc4c([nH]c5ccccc45)C3c3ccccn3)cn2c1` (stereo unspecified)?
MDM2 E3 inh: -16; Rad51 HR inh: 0; H9c2 TAG inh: 11; Hck-Nef inh: 22; PERK inhibitor: -1; PKD1 kinase inh: -6

Results for Nc1c(C(=O)N/N=C/c2ccccc2)cnn1-c1ccccc1 ?
MDM2 E3 inh: -13; Rad51 HR inh: 7; H9c2 TAG inh: 1; Hck-Nef inh: 68*; PERK inhibitor: -2; Hck Nef conf: inactive

Results for O=C1C=CC(O)(c2cc(=O)c3c(O)cc(O)cc3o2)C=C1 ?
Rad51 HR inh: -2; H9c2 TAG inh: 97; Hck-Nef inh: 53*; PERK inhibitor: 0; PKD1 kinase inh: -2; Hck Nef conf: inactive

Results for CC1=NN(S(=O)(=O)c2ccc(C)cc2)C(=O)c2ccccc2O1 ?
Rad51 HR inh: -6; H9c2 TAG inh: -9; Hck-Nef inh: 24; PERK inhibitor: 1

What do the screens show for `COc1cc(/C=C(\C#N)c2nc(-c3cc4ccccc4oc3=O)cs2)ccc1O`?
MDM2 E3 inh: -7; Rad51 HR inh: -23; H9c2 TAG inh: 22; Hck-Nef inh: -1; PERK inhibitor: 1; PKD1 kinase inh: -2

How did Cc1oc2c(c(=O)c1C)C(=O)CC(c1ccccc1)C2 (stereo unspecified) do in these assays?
MDM2 E3 inh: -17; Rad51 HR inh: -4; H9c2 TAG inh: 13; Hck-Nef inh: 0; PERK inhibitor: 0; PKD1 kinase inh: -12

Results for O=C(Nc1cccc(Oc2ccc(C(=O)O)c(C(=O)O)c2)c1)c1ccc(-c2ccccc2)cc1 ?
MDM2 E3 inh: -40; Rad51 HR inh: -42; H9c2 TAG inh: -13; Hck-Nef inh: 66*; PERK inhibitor: 1; Hck Nef conf: inactive

How did CC[C@H](C)[C@@H](CNC)NC[C@@H](Cc1ccc(O)cc1)NCC(C)(C)C do in these assays?
H9c2 TAG inh: 4

Results for Nc1ccc2nc(NC(=O)C3CCCCC3)sc2c1 ?
MDM2 E3 inh: -16; H9c2 TAG inh: 10; Hck-Nef inh: 19; PERK inhibitor: 0; PKD1 kinase inh: -2

What do the screens show for `COC(=O)C1CCN(C(=O)COC(=O)c2oc3ccc(OC)cc3c2C)CC1`?
H9c2 TAG inh: 5

Results for COC(=O)c1ccccc1NC(=O)c1ccc2c(c1)C(=O)N(Cc1ccco1)C2=O ?
Rad51 HR inh: 9; Hck-Nef inh: 58*; PERK inhibitor: 1; PKD1 kinase inh: -5; Hck Nef conf: inactive

What do the screens show for `COC(=O)Cc1c(C)c2cc(Cl)c(OC(=O)c3ccco3)cc2oc1=O`?
MDM2 E3 inh: -11; Rad51 HR inh: -2; Hck-Nef inh: 102*; PERK inhibitor: 1; PKD1 kinase inh: -6

Results for C=CCNc1ncnc2c1ncn2[C@H]1CN(C2CCCC2)C[C@@H](CO)O1 ?
H9c2 TAG inh: 9

Results for N#C/C(=C\c1ccc(OC(=O)c2ccc(Cl)s2)cc1)c1nc2ccccc2[nH]1 ?
MDM2 E3 inh: 2; Rad51 HR inh: 9; Hck-Nef inh: 56*; PERK inhibitor: 0; PKD1 kinase inh: -5; Hck Nef conf: active

What do the screens show for `CN(C)CC/C=C1\c2ccccc2Sc2ccc(Cl)cc21`?
Rad51 HR inh: -4; H9c2 TAG inh: 13; Hck-Nef inh: -3; PERK inhibitor: -1; PKD1 kinase inh: 2

What do the screens show for `CC(=O)OCC=C1CCC2C3CC(C)C4=CC(=O)CCC4(C)C3C(O)CC12C` (stereo unspecified)?
H9c2 TAG inh: 17

What do the screens show for `CCCNC(=O)C1(C)CCN(C(=O)c2cccnc2Oc2ccccc2)C1` (stereo unspecified)?
H9c2 TAG inh: -1

What do the screens show for `NC(=O)N/N=C/C=C/c1ccc(F)cc1`?
MDM2 E3 inh: -7; Rad51 HR inh: 12; H9c2 TAG inh: -2; Hck-Nef inh: 18; PERK inhibitor: 1

What do the screens show for `COc1ccccc1C(=O)Oc1cc(N)n(S(=O)(=O)c2ccccc2)n1`?
MDM2 E3 inh: -5; Rad51 HR inh: -11; H9c2 TAG inh: -8; Hck-Nef inh: 107*; PERK inhibitor: 0; PKD1 kinase inh: -6; Hck Nef conf: inactive

What do the screens show for `N#Cc1c(-c2ccncc2)c2c([nH]c1=O)-c1ccccc1OC2`?
MDM2 E3 inh: -8; Rad51 HR inh: 4; Hck-Nef inh: 70*; PERK inhibitor: 1; Hck Nef conf: inactive

Results for NC(=O)c1ccc(N=Nc2c(-c3ccccc3)[nH]n(-c3ccccc3)c2=O)cc1 ?
MDM2 E3 inh: -17; Rad51 HR inh: 7; Hck-Nef inh: 16; PERK inhibitor: 0; PKD1 kinase inh: 1

Results for COc1ccc(Cl)cc1NC(=S)Nc1cccnc1 ?
MDM2 E3 inh: 2; Rad51 HR inh: 9; H9c2 TAG inh: -10; Hck-Nef inh: 4; PERK inhibitor: 1; PKD1 kinase inh: -3

How did Cc1ccc(C(=O)NN(C)c2nc3ccccc3nc2C(F)(F)F)cc1 do in these assays?
MDM2 E3 inh: -10; Rad51 HR inh: -2; H9c2 TAG inh: 5; Hck-Nef inh: 3; PERK inhibitor: 1; PKD1 kinase inh: -8

What do the screens show for `CCn1cc(C(=O)NCc2ccc3c(c2)OCO3)c(=O)c2cc(S(=O)(=O)N(C)C)ccc21`?
MDM2 E3 inh: -9; Hck-Nef inh: 4; PERK inhibitor: 1; PKD1 kinase inh: -12

How did Cc1ccc(O)c(C(=O)c2cnn(C(=O)Cc3csc(C)n3)c2)c1 do in these assays?
MDM2 E3 inh: -23; Rad51 HR inh: -5; H9c2 TAG inh: -8; Hck-Nef inh: 74*; PERK inhibitor: 0; PKD1 kinase inh: 6; Hck Nef conf: active

What do the screens show for `Cn1c(=O)c(C(=O)COC(=O)c2cc(-c3ccco3)nc3ccccc23)c(N)n(CC2CC2)c1=O`?
Hck-Nef inh: 51*; PERK inhibitor: -1; PKD1 kinase inh: -11

What do the screens show for `COC(=O)CCCC1=CC2=CC(=O)C(C)(OC(=O)c3cccs3)C(=O)C2=CN1Cc1ccc2c(c1)OCO2` (stereo unspecified)?
MDM2 E3 inh: 2; Rad51 HR inh: -2; H9c2 TAG inh: 10; Hck-Nef inh: 53*; Hck Nef conf: inactive
